From PubChem BioAssay
LANA-H2B inh: blockers of LANA interaction with H2A/H2B – biochemical, FP readout, HTS, primary screen; 0.6% of 320,000 active; cell-free LANA-H2A/H2B peptide, fluorescence polarization; inhibition, % (no concentration beside the values); in the data active = inhibition mostly above about 10%, no sharp cut-off; inactive = mostly below about 6.7%
T cell modulator: modulators of CD8 T cell-vesicle binding, primary screen, mouse 2C CD8+ T cells, flow cytometry; 0.068% of 330,000 active; AID 2052, 2009; response (vesicle binding), % at 7 µM; 2C CD8+ T cell-vesicle binding; active compounds read low;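 active = response, share of CD8 T cells binding vesicles, and their 90th percentile fluorescence all below set limits, cut at about 80% in these data, passing the limit was not always enough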;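 note: values below 100% mean blocked vesicle binding to the CD8+ T cells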
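Benchmarks: naked versus QL9-loaded vesicles / Assay system: purified 2C TCR transgenic mouse naive CD8+ T cells / Technique: high-throughput flow cytometry with anti-B7-1 and anti-CD8 staining / Timing: Cell–vesicle co-incubation 1.5 h at 37 °C, staining 20 min on ice / Read-out: percent CD8+ FL2 mean versus row control / Probe or stimulus: QL9-loaded Drosophila micro-vesicles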
DSG3 Ab inh: inhibitors of pemphigus antibody binding to DSG3, primary screen, biochemical, bead-based, flow cytometry, scFv-GFP. 0.48% of 310,000 active. DSG3-coupled beads, scFv-anti-DSG3-GFP binding; active compounds read low. Desmoglein-3 (Homo sapiens), P32926. binding (percent of control), % at 10 µM;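 active = binding more than 3 SD below its plate's average and above zero; inconclusive = below that plate limit but binding exactly zero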;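 note: hits lower antibody fragment binding to DSG3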
Target sequence (P32926 whole entry, looked up, the tested form may be a part): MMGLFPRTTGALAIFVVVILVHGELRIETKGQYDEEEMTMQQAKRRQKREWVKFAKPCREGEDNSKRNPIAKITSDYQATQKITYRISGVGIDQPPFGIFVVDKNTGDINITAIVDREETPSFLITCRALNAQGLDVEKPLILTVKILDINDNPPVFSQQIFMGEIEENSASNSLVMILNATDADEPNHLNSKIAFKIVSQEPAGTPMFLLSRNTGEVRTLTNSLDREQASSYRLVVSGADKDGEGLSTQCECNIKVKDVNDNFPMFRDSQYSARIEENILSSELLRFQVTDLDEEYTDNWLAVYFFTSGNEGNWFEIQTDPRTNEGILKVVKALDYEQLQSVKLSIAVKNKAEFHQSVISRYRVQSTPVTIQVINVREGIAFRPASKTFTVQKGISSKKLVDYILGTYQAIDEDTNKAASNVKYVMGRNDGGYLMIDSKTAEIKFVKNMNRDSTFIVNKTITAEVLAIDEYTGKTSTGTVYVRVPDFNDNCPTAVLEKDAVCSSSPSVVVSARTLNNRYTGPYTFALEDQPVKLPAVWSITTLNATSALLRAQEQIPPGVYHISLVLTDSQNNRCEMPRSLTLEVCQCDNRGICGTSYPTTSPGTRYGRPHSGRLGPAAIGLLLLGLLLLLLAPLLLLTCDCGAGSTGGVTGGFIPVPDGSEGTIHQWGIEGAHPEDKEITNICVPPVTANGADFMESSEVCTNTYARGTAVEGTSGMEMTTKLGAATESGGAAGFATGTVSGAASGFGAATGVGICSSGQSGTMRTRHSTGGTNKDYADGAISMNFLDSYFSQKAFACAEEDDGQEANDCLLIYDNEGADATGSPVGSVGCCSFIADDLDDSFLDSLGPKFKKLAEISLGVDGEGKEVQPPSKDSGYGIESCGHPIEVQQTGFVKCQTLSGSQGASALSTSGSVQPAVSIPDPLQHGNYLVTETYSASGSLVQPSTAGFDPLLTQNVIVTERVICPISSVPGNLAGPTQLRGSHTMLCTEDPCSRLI
JMJD2C inh: inhibitors of GASC-1 histone demethylase, primary screen, biochemical, fluorescence, DELFIA europium; 0.069% of 330,000 active; inhibition, % at 2.35 µM; GST-JMJD2C(1-420) H3K9me3 demethylation;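 active = more than half of a compound's replicate wells show inhibition beyond 50%, single wells judged on their own value; inconclusive = some, but no more than half, of replicates pass 50% inhibition; inactive = no replicate passes 50% inhibition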;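 note: signal counts dimethyl H3K9 product captured on neutravidin plate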
HDAC3 inh: HDAC3 deacetylase inhibitors, primary screen, biochemical, fluorescence, cell-free homogeneous | recombinant HDAC3, fluorogenic peptide/trypsin coupled | 0.15% of 320,000 active | inhibition, % at 8.3 µM; in the data active = inhibition above about 26%, passing the limit was not always enough; inconclusive = no clear call, values can overlap the other calls
Arr AP2 block: inhibitors of beta-arrestin/AP2 binding, primary screen, biochemical, GPCR trafficking, flow cytometry; inhibition, % at 10 µM; 0.31% of 340,000 active; FITC-arrestin peptide / GST-AP2 beads; AP2 beta2 appendage carries R879A mutation; beta-arrestin 1 C-terminal peptide binding to AP2 beta2-adaptin appendage (human);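 active = inhibition above a set limit, near 3 SD of compounds lacking own fluorescence, cut at about 54% in these data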
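Material – AP2 appendage R879A on GSH beads · Buffer or medium – PBS with 0.05% Tween 20 and 0.1% BSA · Probe or stimulus – fluorescein-tagged arrestin peptide at 50 nM final · Incubation – compound with beads 12 min RT, then probe 1 h RT · Detection – high-throughput flow cytometry of beads, ex 488, em 535 nm · Evaluation – percent response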
Large screens that a line does not name were inactive; ! = not confirmed by another sample. Rows were chosen to be rich in hits. Some 1.6% of all compounds tested hit in one or more screens of this group.

CCN1C(=O)CC(=O)N(CC)C1=S	none (no result: LANA-H2B inh, T cell modulator, JMJD2C inh, HDAC3 inh, Arr AP2 block)
ClCCN(CCCl)c1ccc(-n2cnc3c(Cl)ncnc32)cc1	none (no result: LANA-H2B inh, T cell modulator, JMJD2C inh, HDAC3 inh)
O=C1Nc2ccccc2Oc2ccccc21	none (no result: LANA-H2B inh, T cell modulator, JMJD2C inh, HDAC3 inh, Arr AP2 block)
O=S(=O)(c1ccccc1)N1Cc2ccccc2-n2nncc2C1	none (no result: LANA-H2B inh, T cell modulator, JMJD2C inh, HDAC3 inh, Arr AP2 block)
C/C=C/c1ccc2c(c1)OCO2	LANA-H2B inh 11
Fc1ccc(C(OCCN2CCCC2)c2ccc(F)cc2)cc1	none
COC(=O)C1=C(c2ccc(OCc3ccccc3)cc2)C[C@@H]2CC[C@H]1N2C(=O)NCc1ccc(F)cc1	none (no result: LANA-H2B inh, T cell modulator, JMJD2C inh, HDAC3 inh, Arr AP2 block)
CCC/C=N/O	LANA-H2B inh 32
Cc1cc(OCCCC(=O)NCc2cccs2)ccc1Cl	LANA-H2B inh 23
c1ccc2[nH]c(CCN3CCCCC3)nc2c1	none (no result: LANA-H2B inh, T cell modulator, JMJD2C inh, HDAC3 inh, Arr AP2 block)
Fc1ccc(C(OCCN2CCCC2)c2ccc(Br)cc2)cc1 (configuration not stated)	LANA-H2B inh 13
O=c1[nH]sc2cc(F)ccc12	DSG3 Ab inh 4.9 (no result: LANA-H2B inh, T cell modulator, HDAC3 inh)
Cc1ccccc1N	none
CCC1CN1P(=O)(N1CCCC1)N1CC1CC (configuration not stated)	none (no result: LANA-H2B inh, T cell modulator, JMJD2C inh, HDAC3 inh)
Cc1ccc(-n2c(O)c(C=NCCCn3ccnc3)c(=O)[nH]c2=O)cc1	LANA-H2B inh 13
COc1ccc(-n2c(O)c(/C=C3\C=Nc4ccc(Br)cc43)c(=O)[nH]c2=O)cc1	LANA-H2B inh 13
N#CC1c2ccccc2-n2nncc2CN1Cc1cc(Cl)cc(Cl)c1 (configuration not stated)	none (no result: LANA-H2B inh, T cell modulator, JMJD2C inh, HDAC3 inh)
COc1ccc(-n2c(O)c(C=NCCCn3ccnc3)c(=O)[nH]c2=O)cc1	DSG3 Ab inh inconclusive
Cc1cc(C(=O)OCC(=O)Nc2ccc(F)cc2F)c(C)n1C1CC1	LANA-H2B inh 146 (no result: DSG3 Ab inh)
Cc1ccc(N)c(C)c1	LANA-H2B inh 37
CC(=O)CCC(C)=O	LANA-H2B inh active
Nc1ccc2ccc3cccc[n+]3c2c1	LANA-H2B inh 36
C[N+]12CCC(CC1)C(C(O)(c1cccc(Cl)c1)c1cccc(Cl)c1)C2 (configuration not stated)	DSG3 Ab inh 82
COC1CCC(OC2CC(C3(C)CCC4(CC(O)C(C)C(C(C)/C=C(\C)C(=O)C(C)CC(C)C(=O)O)O4)O3)OC3(OC(C4OC(O)(CO)C(C)CC4C)CC3C)C2C)OC1C (configuration not stated)	none (no result: LANA-H2B inh, T cell modulator, JMJD2C inh, HDAC3 inh)
C[C@]1(O)CCC2C3CC[C@H]4C[C@@H](OC(=O)[C@@H](N)CCCCN)CC[C@]4(C)C3CC[C@@]21C (some centres not stated)	none (no result: LANA-H2B inh, T cell modulator, JMJD2C inh, HDAC3 inh, Arr AP2 block)
c1ccc(C2(NC3=NCCO3)CCCCC2)cc1	none (no result: LANA-H2B inh, T cell modulator, JMJD2C inh, HDAC3 inh, Arr AP2 block)
O=[N+]([O-])c1ccc(Cl)c(Cl)c1Cl	LANA-H2B inh 24
Cc1c(NS(=O)(=O)c2ccccc2)ccc([N+](=O)[O-])c1Cl	none (no result: LANA-H2B inh, T cell modulator, JMJD2C inh, HDAC3 inh)
CCOC(=O)Cc1csc(NC(=O)c2c(O)c3ccccc3n(CCC(C)C)c2=O)n1	LANA-H2B inh 15
COc1ccc(-c2ccc3n2Cc2cnnn2-c2ccccc2-3)cc1	none (no result: LANA-H2B inh, T cell modulator, JMJD2C inh, HDAC3 inh)
CCOC(=O)CNC(=O)N1Cc2ccccc2-n2nncc2C1	none (no result: LANA-H2B inh, T cell modulator, JMJD2C inh, HDAC3 inh, Arr AP2 block)
Cn1cc(C=C2C(=O)NC(=O)NC2=O)c2ccccc21	none
C=CCn1c(C)c(C=C2C(=O)NC(=O)NC2=O)c2ccccc21	JMJD2C inh 50
CCOC(=O)c1cc(C)sc1/N=C/C1C(=O)NC(=S)NC1=O	DSG3 Ab inh 69
CCOC(=O)C1SC2(C(F)(F)F)CC1(O)c1c(C)cc(C)nc1O2 (configuration not stated)	HDAC3 inh 44
Cc1ccc(OC(=O)N(C)C[C@@H]2OCc3cnnn3CCCC(=O)N([C@@H](C)CO)C[C@@H]2C)cc1	none (no result: LANA-H2B inh, T cell modulator, JMJD2C inh, HDAC3 inh, Arr AP2 block)
C[N+]1(C)[C@@H]2CC[C@H]1CC(OC(=O)C(CO)c1ccccc1)C2 (some centres not stated)	LANA-H2B inh 37!
CC(=O)c1ccc2c(c1)OCO2	none
Cc1cc(C(=O)OCC(=O)Nc2ccccc2F)c(C)n1C1CC1	none (no result: LANA-H2B inh, T cell modulator, JMJD2C inh, HDAC3 inh)
